GSIS activator – GLuc luminescence reporter in INS-1E cells, primary screen for activators of glucose-dependent secretion of insulin. INS-1E GLuc reporter insulin secretion, 2-3 h. activation, % at 16.6 µM. 370,000 compounds, 0.61% hits. AID 743287;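 active means lowest replicate activation of at least 40%, so every replicate reaches that level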;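 further: 0% = median of neutral control wells and 100% = median of IBMX positive control wells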
CaV13 FRET inh – Primary screen for inhibitors of IQ motif and Ca2+-dependent inactivation inhibitor domain binding in CACNA1D, Förster resonance energy transfer in living cells, …; HEK cells, CFP/YFP FRET ICDI-IQ, plate reader, 10 min; percent FRET-ratio fall versus neutral wells; inhibition, % at 12.3 µM; 340,000 compounds, 0.098% hits;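 active means mean replicate inhibition of at least 30% and at least 1% of replicates passing that level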;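 further: 0% = median of the neutral control wells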
Xi reactivation – X-chromosome reactivation activator; XiGFP mouse fibroblasts, % GFP-positive cells imaging, 3 d; cells co-treated with 5-aza-dC sensitizer; scaled so ellipticine positive control = 100%; activation, % at 7.58 µM; 360,000 compounds, 0.055% hits;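 active means mean normalized replicate activation at least 10% and every replicate at or above 10%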;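 further: 0% = median of on-plate neutral control wells and 100% = ellipticine 6 µM median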
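Assay system: SV40-immortalized XiGFP fibroblast cells, line 68-5-11; buffer or medium: DMEM plus 5-aza-dC sensitizer; compound: one concentration, pinned; timing: compounds 3 days, fix/stain 15 min at room temperature; benchmarks: positive control ellipticine, 6 µM final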
FXN GAA850 act – activators of GAA850 frataxin (FXN) promoter | HEK293 lucGAA850 FXN promoter luciferase reporter, 24 h; percent of 10 µM SAHA response | activation, % at 6 µM | 360,000 compounds, 0.56% hits | AID 540364;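 active means activation above the average of all compounds screened plus 3 SD, cutoff fixed separately per campaign, cut at about 7.5% in these data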;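 further: 0% = DMSO wells and 100% = 10 µM SAHA wells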
GAA30 counter – activates GAA30 frataxin promoter, counter-screen for GAA850 activators; activation, % at 6 µM; 1,900 compounds, 66% hits; HEK293 lucGAA30 FXN promoter luciferase, 24 h; DMSO = 0%, 5 µM ipriflavone = 100%; shares compounds with FXN GAA850 act;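 active means mean activation above the mean of solvent-only control wells plus 3 SD, cut at about 22% in these data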;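 further: counterscreen of GAA850 promoter hits where activity marks nonselective or luminescence artifacts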
GAA850 confirm – confirmation of GAA850 frataxin (FXN) promoter activators. shares compounds with FXN GAA850 act. HEK293 lucGAA850 FXN promoter luciferase reporter, 24 h; 100% = activation by SAHA. activation, % at 6 µM. 1,900 compounds, 86% hits;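 active means mean activation above a set limit taken from the primary screen, cut at about 8% in these data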;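 further: 0% = DMSO wells and 100% = 10 µM SAHA wells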
An asterisk follows results filed as active; / = not tested or not shown. An excerpt weighted towards active compounds, which were near 1% of everything screened.

SMILES | GSIS activator | CaV13 FRET inh | Xi reactivation | FXN GAA850 act | GAA30 counter | GAA850 confirm
COc1ccc(N2C(=O)C3C(C2=O)C(C(=O)c2ccc(Cl)cc2)N2CCCC32)cc1 (configuration not stated) | / | -5 | 0 | 8.4* | 11 | 4
COc1ccc(-c2ccc(=O)n(Cc3c(F)cccc3Cl)n2)cc1 | 1 | -5 | 0 | 8.0* | 43* | 22*
C[C@@H]1CN([C@H](C)CO)S(=O)(=O)c2ccc(-c3cccc(F)c3)cc2O[C@@H]1CN(C)CC1CC1 | 9 | / | 0 | / | / | /
CCOC(=O)c1ccc(NC(=O)c2ccccc2)cc1 | 4 | -8 | / | 8.0* | 79* | 33*
Cc1ccc(NC(=O)C(NC2CCCc3ccccc32)c2ccccc2)c([N+](=O)[O-])c1 (configuration not stated) | -31 | -6 | 0 | 9.6* | 15 | 17*
COc1cc2c(cc1OC)C1=C(C#N)CC/C(=N\S(=O)(=O)c3cccc(Cl)c3)N1CC2 | / | -3 | / | 8.2* | 27* | 14*
CC(=O)Nc1ccc2c(c1)Cc1c-2cc(Br)c(N)c1Br | 3 | -6 | 0 | 7.6* | 63* | 28*
Cc1ccc2oc(-c3ccc(C)c(NC(=S)NC(=O)c4cccs4)c3)nc2c1 | 3 | -2 | 0 | 8.6* | 96* | 19*
CCC(=O)Nc1ccc2c(c1)OC[C@@H](C)N(C(=O)c1ccc(F)cc1)C[C@H](C)[C@@H](OC)CN(C)C2=O | -5 | / | 0 | / | / | /
CC(=O)c1ccc(N2C(=O)C3C(C2=O)C(C(=O)c2ccc(Cl)cc2)N2CCCC32)cc1 (configuration not stated) | 11 | / | / | / | / | /
O=c1oc2c3c4c(cc2s1)CCCN4CCC3 | / | -4 | / | 0 | / | /
C[C@H]1CN([C@@H](C)CO)C(=O)Cc2cc(NC(=O)CCN3CCOCC3)ccc2O[C@@H]1CN(C)C(=O)Nc1ccccc1 | 21 | / | 0 | / | / | /
COc1ccc(OC(F)(F)F)cc1CC1(C)C(=O)Nc2ccc(S(=O)(=O)NC3CCCCC3)cc21 (configuration not stated) | -2 | -6 | 0 | 17* | 15 | 14*
C[C@@H]1CN([C@@H](C)CO)C(=O)c2cc(NC(=O)c3ccccc3)ccc2O[C@@H](C)CCCCO[C@H]1CN(C)Cc1ccccc1 | -12 | / | 0 | / | / | /
CCOC(=O)c1ccc(NC(=O)c2nc(S(=O)(=O)Cc3ccccc3)ncc2Cl)cc1 | 3 | -2 | 0 | 16* | -40 | -27
CCOC(=O)c1c(NC(=O)c2cccnc2Cl)sc(C(=O)N(C)C)c1C | 13 | -2 | 0 | 10* | 10 | 7
Cc1nc(-c2nc(-c3c(C(=O)NN)noc3C)cs2)cs1 | 6 | 11 | 0 | 8.3* | 88* | 27*
Cc1noc(C)c1S(=O)(=O)Nc1ccc2c(c1)C(=O)N([C@H](C)CO)C[C@@H](C)[C@H](CN(C)C(=O)Nc1ccc3c(c1)OCO3)O2 | 24 | / | -1 | / | / | /
COc1ccc(/C=C/C(=O)c2ccc3c(c2)OCO3)c(OC)c1 | 11 | -6 | 0 | 6 | / | /
COc1ccc(NC(=O)C2CCC(CNS(=O)(=O)c3cccs3)CC2)cc1OC (configuration not stated) | 15 | -5 | 0 | 2 | / | /
CCCNC(=O)[C@H]1[C@H](CO)[C@H]2Cn3c(cccc3=O)[C@H]2N1CCC(F)(F)F | 7 | / | 0 | / | / | /
O=C(O)c1ccc(Nc2ncnc3scc(-c4ccccc4)c23)cc1 | 1 | -1 | 0 | 4 | / | /
CCOC(=O)c1oc2c(c1C)/C(=N/O)CCC2 | 18 | -5 | / | 8.0* | 65* | 23*
Cc1nc(-c2nc(-c3c(C(=O)NNC(=O)c4ccc(Cl)cc4)noc3C)cs2)cs1 | -6 | -5 | 0 | 1 | / | /
C[C@H](CO)N1C[C@H](C)[C@@H](CN(C)S(=O)(=O)c2ccccc2)Oc2ccc(NC(=O)C3CC3)cc2CC1=O | 1 | / | 0 | / | / | /
SMILES | GSIS activator | CaV13 FRET inh | Xi reactivation | FXN GAA850 act | GAA30 counter | GAA850 confirm
C[C@H]1CN([C@@H](C)CO)C(=O)c2cc(NC(=O)CCCN(C)C)ccc2O[C@@H]1CN(C)C(=O)NC1CCCCC1 | -4 | / | 0 | / | / | /
CN(CC(=O)Nc1cccc2ccccc12)C(=O)c1ccc(NC(=O)CC#N)cc1 | 19 | -3 | 0 | 0 | / | /
O=C(Nc1ccc2c(c1)OCO2)N[C@@H]1CC[C@H](CCNC(=O)C2CCCC2)O[C@H]1CO | 9 | / | 0 | / | / | /
CCOc1ccc(-c2c(=O)n(OCc3ccccn3)c3ccccc3[n+]2[O-])cc1 | / | -4 | / | -1 | / | /
CC(Cc1ccccc1)Nc1ncnc2c1ncn2C1OC(CO)C(O)C1O (configuration not stated) | / | -5 | 0 | 8.7* | 55* | 25*
Cc1cc(NCCCn2ccnc2)n2nc(-c3ccc(Cl)cc3)cc2n1 | 14 | -2 | 0 | 6 | / | /
COc1cc(-c2cnc3c(NC=O)cc(-c4ccc(N5CCN(C)CC5)cc4)cn23)cc(OC)c1OC | 0 | -6 | 0 | 11* | 109* | 51*
CCCNc1c(NS(=O)(=O)c2ccc(C(C)(C)C)cc2)c(=O)oc2ccccc12 | -3 | -7 | 0 | 2 | / | /
O=C(c1ccc(-c2cccc(Cl)c2Cl)o1)N1CCOCC1 | 17 | -10 | 0 | 8.8* | 108* | 39*
COc1ccc(S(=O)(=O)Nc2ccccc2OC)cc1C | / | -14 | / | 8.9* | 10 | 7
O=C1Nc2ccc(Br)cc2/C1=C/C(=O)c1ccc2c(c1)OCO2 | 1 | -19 | 0 | 11* | 14 | 9.9*
O=c1[nH]c2ccccc2c2cn(-c3ccccc3)nc12 | 16 | -4 | 0 | 8.8* | 112* | 46*
O=C(Nc1nnc(-c2ccc(F)cc2)s1)Nc1ccccc1F | 14 | -4 | 0 | -1 | / | /
C[C@@H]1CN([C@H](C)CO)C(=O)c2cccc(NS(=O)(=O)c3cn(C)cn3)c2O[C@H]1CN(C)S(=O)(=O)c1cccs1 | 23 | / | -1 | / | / | /
CCN1C(=O)[C@H]2[C@H]3CN=C(SCc4ccc(Cl)cc4)N3[C@@](CC)(C(=O)OC)[C@H]2C1=O | -17 | -5 | 0 | 11* | 23* | 9.2*
COc1ccc(S(=O)(=O)N[C@H]2CC[C@H](CCNC(=O)c3ccccc3F)O[C@H]2CO)cc1 | 0 | / | 0 | / | / | /
CSc1ncnc2c1ncn2CCCN[C@H](C)c1cccc2ccccc12 | -17 | -9 | 0 | 9.6* | 19 | 9.8*
O=C(OC(C(=O)Nc1ccc(Cl)cc1C(F)(F)F)c1ccccc1)c1c(Cl)cccc1Cl (configuration not stated) | / | -16 | 0 | 11* | 18 | 11*
COc1ccc(S(=O)(=O)N2CC[C@H]3[C@H](CO)Nc4ccc(Br)cc4[C@H]32)cc1 | 8 | / | 0 | / | / | /
CC(=O)N[C@@H]1CC[C@H](CCNC(=O)Nc2ccc(C(F)(F)F)cc2)O[C@@H]1CO | -20 | / | 1 | / | / | /
CCc1ccccc1Nc1nc(N)nc(CSCC(=O)Nc2ccc(C)c(C)c2)n1 | -17 | -10 | 0 | 12* | 30* | 16*
CC(=O)O[C@@H]1C=C[C@@H](C#Cc2ccc(C(C)(C)C)cc2)O[C@@H]1COC(=O)NC(C)C | -15 | -3 | 0 | / | / | /

Source: PubChem BioAssay (several laboratories)
